Laboratory results from the M2OR odorant receptor database.
Positions count from the first letter of the chain named.

Tests used:
Settings in all cases: stereoisomer not certain
O13C8 A19D = tested on: T1, O13C8 A19D
T1 sequence (whole entry): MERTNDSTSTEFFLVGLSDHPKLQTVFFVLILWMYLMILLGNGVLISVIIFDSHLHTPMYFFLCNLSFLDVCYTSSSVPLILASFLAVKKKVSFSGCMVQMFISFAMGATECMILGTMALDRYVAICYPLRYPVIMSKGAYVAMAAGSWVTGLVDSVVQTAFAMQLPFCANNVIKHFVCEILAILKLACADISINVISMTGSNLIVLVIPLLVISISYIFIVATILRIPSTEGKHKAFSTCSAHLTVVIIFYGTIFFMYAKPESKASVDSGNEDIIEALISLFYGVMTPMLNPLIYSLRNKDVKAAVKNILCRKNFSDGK
Summary of the method: (§1)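 Each receptor–molecule pair is labelled responsive or non-responsive (inactive) according to whether the original authors judged the measured signal statistically different from baseline. The data were taken from the main text and supplementary material of published papers and checked for typos and inconsistencies. Assay methods differed by source, with transient luciferase assays in mammalian cell lines being common.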

O13C9 H17L V19G L23H = tested on: T2, O13C9 H17L V19G L23H
T2 sequence (whole entry): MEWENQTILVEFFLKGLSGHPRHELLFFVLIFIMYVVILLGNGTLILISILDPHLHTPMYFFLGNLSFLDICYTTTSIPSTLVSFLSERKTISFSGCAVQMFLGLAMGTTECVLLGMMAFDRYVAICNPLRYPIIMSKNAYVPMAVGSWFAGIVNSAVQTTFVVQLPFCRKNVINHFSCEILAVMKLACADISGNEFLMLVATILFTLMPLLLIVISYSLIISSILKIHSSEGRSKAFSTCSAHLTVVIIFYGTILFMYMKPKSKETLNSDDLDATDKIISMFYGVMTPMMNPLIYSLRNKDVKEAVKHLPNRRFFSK
Summary of the method: as §1

O13C9 Q6H = tested on: T3, O13C9 Q6H
T3 sequence (whole entry): T2 sequence (whole entry) with Q6H, L17H, G19V, H23L
Summary of the method: as §1

O13F1 F18S T254M = tested on: T4, O13F1 F18S T254M
T4 sequence (whole entry): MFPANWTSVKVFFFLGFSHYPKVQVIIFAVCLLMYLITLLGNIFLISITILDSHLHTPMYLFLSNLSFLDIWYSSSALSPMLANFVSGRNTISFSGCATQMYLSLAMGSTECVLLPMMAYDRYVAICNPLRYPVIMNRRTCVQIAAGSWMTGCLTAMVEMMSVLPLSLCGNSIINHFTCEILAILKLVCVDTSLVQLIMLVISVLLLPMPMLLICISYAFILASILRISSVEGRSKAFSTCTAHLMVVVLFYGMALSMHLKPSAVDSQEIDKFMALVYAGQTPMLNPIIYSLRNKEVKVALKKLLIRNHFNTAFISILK
Summary of the method: as §1

O13F1 F18S = tested on: T5, O13F1 F18S
T5 sequence (whole entry): T4 sequence (whole entry) with M254T
Summary of the method: as §1

O13G1 K46I M146L = tested on: T6, O13G1 K46I M146L
T6 sequence (whole entry): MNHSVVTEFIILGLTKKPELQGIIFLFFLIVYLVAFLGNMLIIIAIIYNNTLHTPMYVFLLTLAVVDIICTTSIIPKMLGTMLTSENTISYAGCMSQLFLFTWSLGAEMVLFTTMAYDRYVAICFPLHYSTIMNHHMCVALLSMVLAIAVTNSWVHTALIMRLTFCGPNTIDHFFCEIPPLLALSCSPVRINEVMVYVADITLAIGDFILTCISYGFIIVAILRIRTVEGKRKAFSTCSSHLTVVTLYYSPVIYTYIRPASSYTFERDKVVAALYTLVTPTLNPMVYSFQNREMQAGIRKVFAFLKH
Summary of the method: as §1

O13G1 = tested on: T7, O13G1
T7 sequence (whole entry): T6 sequence (whole entry) with I46K, I132V, L146M
Summary of the method: as §1

O13H1 Y266S = tested on: T8, O13H1 Y266S
T8 sequence (whole entry): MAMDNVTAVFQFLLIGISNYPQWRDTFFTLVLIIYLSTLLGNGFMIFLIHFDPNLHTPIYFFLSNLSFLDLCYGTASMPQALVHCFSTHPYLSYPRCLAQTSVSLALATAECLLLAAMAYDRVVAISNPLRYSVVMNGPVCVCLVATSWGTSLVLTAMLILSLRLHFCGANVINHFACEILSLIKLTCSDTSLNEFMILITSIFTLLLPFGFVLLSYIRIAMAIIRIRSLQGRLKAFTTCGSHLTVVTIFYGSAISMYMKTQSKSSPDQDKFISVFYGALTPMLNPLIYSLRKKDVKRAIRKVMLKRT
Summary of the method: as §1

O13J1 = tested on: T9, O13J1
T9 sequence (whole entry): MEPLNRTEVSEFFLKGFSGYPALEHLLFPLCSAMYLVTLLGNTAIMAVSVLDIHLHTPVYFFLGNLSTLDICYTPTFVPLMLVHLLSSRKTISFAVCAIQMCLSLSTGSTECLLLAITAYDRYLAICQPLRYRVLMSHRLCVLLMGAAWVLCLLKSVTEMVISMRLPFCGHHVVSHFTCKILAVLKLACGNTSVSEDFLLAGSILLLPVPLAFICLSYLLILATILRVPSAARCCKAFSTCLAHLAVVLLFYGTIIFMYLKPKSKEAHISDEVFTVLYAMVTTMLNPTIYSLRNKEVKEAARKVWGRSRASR
Summary of the method: as §1

O14A2 I133V = tested on: T10, O14A2 I133V
T10 sequence (whole entry): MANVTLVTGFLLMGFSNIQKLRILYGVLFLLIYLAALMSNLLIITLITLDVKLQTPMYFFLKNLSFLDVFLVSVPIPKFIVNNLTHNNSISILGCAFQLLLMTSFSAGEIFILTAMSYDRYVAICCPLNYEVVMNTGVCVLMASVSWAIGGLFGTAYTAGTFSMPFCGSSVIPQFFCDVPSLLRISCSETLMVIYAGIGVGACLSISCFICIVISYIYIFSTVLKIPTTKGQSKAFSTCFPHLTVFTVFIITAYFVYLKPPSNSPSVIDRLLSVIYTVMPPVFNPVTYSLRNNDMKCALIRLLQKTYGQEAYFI
Summary of the method: as §1

O14CZ = tested on: T11, O14CZ
T11 sequence (whole entry): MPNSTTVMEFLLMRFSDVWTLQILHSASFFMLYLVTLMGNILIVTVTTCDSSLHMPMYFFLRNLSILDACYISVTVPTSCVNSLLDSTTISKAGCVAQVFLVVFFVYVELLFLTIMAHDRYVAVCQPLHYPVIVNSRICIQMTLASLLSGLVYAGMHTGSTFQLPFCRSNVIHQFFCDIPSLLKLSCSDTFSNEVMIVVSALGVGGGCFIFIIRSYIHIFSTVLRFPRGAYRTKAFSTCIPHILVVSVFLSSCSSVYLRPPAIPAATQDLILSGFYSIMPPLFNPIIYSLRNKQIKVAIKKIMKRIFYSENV
Summary of the method: as §1

O14I1 V36A D50N Y216C = tested on: T12, O14I1 V36A D50N Y216C
T12 sequence (whole entry): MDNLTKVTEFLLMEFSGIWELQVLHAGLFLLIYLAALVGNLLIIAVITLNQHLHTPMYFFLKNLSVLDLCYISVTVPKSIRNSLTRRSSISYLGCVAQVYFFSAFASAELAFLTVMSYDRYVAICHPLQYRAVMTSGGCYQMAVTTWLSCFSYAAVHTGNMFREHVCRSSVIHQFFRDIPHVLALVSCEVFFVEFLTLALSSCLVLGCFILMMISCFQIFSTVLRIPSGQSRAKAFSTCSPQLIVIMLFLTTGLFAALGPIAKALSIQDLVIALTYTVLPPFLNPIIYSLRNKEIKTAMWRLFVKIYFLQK
Summary of the method: as §1

O14J1 N3Y = tested on: T13, O14J1 N3Y
T13 sequence (whole entry): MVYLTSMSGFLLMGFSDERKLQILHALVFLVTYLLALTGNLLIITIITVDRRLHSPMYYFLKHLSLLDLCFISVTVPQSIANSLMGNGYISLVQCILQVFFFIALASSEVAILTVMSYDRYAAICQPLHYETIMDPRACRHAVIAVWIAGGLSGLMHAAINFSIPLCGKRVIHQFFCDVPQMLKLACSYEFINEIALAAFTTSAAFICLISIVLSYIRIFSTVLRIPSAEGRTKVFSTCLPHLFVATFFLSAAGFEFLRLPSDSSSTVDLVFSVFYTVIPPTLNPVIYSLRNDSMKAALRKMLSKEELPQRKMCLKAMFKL
Summary of the method: as §1

O14K1 D119Y = tested on: T14, O14K1 D119Y
T14 sequence (whole entry): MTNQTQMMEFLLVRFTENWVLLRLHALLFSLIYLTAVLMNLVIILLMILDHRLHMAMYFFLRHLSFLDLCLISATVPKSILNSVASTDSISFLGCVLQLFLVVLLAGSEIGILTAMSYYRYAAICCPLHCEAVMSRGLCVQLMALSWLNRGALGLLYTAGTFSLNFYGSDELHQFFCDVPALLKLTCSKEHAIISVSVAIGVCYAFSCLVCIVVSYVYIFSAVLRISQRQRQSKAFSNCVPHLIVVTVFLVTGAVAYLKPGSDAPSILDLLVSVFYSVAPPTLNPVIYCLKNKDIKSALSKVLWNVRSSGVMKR
Summary of the method: as §1

O2A25 = tested on: T15, O2A25
T15 sequence (whole entry): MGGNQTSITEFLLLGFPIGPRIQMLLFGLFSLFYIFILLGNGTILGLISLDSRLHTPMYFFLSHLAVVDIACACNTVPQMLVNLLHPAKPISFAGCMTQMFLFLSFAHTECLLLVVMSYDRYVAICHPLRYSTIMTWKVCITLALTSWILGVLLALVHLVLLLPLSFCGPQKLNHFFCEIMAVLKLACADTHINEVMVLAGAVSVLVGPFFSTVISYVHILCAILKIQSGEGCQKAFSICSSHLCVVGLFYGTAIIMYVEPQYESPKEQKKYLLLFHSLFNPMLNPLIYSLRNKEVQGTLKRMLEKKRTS
Summary of the method: as §1

O2AE1 = tested on: T16, O2AE1
T16 sequence (whole entry): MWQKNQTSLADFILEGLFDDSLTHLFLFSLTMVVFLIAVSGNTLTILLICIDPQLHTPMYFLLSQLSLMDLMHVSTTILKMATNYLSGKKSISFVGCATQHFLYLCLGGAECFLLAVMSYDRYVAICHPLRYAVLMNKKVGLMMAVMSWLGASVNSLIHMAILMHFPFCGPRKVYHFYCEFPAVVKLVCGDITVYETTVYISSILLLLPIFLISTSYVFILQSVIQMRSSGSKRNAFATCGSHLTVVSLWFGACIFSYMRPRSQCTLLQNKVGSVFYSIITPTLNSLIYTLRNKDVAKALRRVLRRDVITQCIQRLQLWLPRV
Summary of the method: as §1

O2AJ1 = tested on: T17, O2AJ1
T17 sequence (whole entry): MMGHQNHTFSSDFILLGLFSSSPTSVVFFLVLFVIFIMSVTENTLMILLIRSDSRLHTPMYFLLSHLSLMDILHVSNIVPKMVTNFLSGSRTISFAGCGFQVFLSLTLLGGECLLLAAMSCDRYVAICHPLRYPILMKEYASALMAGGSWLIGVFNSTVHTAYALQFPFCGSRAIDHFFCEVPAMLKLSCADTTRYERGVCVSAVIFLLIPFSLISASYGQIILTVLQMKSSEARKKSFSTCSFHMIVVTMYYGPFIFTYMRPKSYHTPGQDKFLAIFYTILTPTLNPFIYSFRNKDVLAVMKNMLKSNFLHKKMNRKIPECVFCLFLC
Summary of the method: as §1

O2AK2 S99N = tested on: T18, O2AK2 S99N
T18 sequence (whole entry): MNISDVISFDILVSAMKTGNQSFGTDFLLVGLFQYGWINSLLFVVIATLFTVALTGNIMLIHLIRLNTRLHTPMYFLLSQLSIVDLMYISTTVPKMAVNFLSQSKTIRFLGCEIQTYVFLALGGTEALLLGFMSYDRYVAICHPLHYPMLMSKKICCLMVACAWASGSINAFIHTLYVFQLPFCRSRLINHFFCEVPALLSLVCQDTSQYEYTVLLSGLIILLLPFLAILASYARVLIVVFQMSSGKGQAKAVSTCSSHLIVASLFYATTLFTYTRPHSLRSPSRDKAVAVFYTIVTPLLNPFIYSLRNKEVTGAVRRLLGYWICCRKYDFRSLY
Summary of the method: as §1

Measured: odorant receptor agonist call;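 note: active if original authors judged signal statistically different from baseline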

CC1=NC(C)C(C)S1 (stereo not drawn)
inactive: O13C8 A19D | O13C9 H17L V19G L23H | O13C9 Q6H | O13F1 F18S T254M | O13F1 F18S | O13G1 K46I M146L | O13G1 | O13H1 Y266S | O13J1 | O14A2 I133V | O14CZ | O14I1 V36A D50N Y216C | O14J1 N3Y | O14K1 D119Y | O2A25 | O2AE1 | O2AJ1 | O2AK2 S99N
